Experimental findings from ChEMBL document CHEMBL1141219, “Chemoenzymatic synthesis of a series of 4-substituted glutamate analogues and pharmacological characterization at human glutamate transporters subtypes 1-3” (J Med Chem, 2005) are described below.

What all share (assay type): functional, cell-based
Test [1] deals with Excitatory amino acid transporter 2 (Homo sapiens) (UniProt P43004). Put plainly: Binding affinity to human EAAT2 expressed in HEK293 cells in FMP (FLPR) assay. Put shortly: (§1)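 HEK293 cells stably expressing the human transporter, seeded on poly-D-lysine plates in DMEM with 10% dialyzed FBS and G-418 for 16–24 h. Cells washed in Krebs buffer (pH 7.4), then loaded with FMP dye for 30 min at 37 °C. Read at room temperature, excitation 530 nm and emission 560 nm, for up to 1 min after substrate addition. Non-substrate inhibitors were preincubated and tested against 30 μM Glu. Seven-concentration curves from maximal responses, duplicate, at least three times.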
Sequence of Excitatory amino acid transporter 2 (Homo sapiens) (P43004 whole entry): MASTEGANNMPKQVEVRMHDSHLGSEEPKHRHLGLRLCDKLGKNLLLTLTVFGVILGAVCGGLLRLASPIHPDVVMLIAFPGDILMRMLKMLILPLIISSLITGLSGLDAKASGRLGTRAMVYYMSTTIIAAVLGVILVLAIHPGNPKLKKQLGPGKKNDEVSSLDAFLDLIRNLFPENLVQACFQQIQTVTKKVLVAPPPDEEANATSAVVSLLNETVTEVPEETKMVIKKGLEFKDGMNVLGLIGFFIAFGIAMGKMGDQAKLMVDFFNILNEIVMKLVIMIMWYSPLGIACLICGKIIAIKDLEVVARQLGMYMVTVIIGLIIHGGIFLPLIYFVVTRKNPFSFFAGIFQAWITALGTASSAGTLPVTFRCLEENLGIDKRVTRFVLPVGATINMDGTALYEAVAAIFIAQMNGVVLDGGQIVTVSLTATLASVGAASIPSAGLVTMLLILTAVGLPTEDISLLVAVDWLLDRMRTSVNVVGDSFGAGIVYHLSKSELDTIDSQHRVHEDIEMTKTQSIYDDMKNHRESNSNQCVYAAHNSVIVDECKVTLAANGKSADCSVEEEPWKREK

In test [2] the target is Excitatory amino acid transporter 1 (Homo sapiens) (UniProt P43003). Put plainly: Binding affinity to human EAAT1 expressed in HEK293 cells in FMP (FLPR) assay. The gist of the method:
as §1

The target of test [3] is T1, Excitatory amino acid transporter 3 (Homo sapiens) (UniProt P43005).
T1 sequence (whole entry): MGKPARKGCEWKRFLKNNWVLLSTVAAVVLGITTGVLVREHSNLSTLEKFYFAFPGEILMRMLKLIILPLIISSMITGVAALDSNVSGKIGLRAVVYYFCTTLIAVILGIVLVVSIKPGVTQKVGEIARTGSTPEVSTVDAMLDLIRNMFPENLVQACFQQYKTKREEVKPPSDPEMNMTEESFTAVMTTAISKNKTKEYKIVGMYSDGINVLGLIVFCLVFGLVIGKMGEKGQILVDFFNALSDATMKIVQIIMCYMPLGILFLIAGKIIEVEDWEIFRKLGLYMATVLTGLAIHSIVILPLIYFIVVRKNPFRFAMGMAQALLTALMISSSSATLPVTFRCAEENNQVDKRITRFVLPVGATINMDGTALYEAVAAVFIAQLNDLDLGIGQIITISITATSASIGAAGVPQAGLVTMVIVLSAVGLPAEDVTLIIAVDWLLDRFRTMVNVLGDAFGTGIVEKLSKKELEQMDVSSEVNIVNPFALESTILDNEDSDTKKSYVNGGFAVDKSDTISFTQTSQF
Put plainly: Binding affinity to human EAAT3 expressed in HEK293 cells in FMP (FLPR) assay. The gist of the method: as §1

Sequence of Excitatory amino acid transporter 1 (Homo sapiens) (P43003 whole entry): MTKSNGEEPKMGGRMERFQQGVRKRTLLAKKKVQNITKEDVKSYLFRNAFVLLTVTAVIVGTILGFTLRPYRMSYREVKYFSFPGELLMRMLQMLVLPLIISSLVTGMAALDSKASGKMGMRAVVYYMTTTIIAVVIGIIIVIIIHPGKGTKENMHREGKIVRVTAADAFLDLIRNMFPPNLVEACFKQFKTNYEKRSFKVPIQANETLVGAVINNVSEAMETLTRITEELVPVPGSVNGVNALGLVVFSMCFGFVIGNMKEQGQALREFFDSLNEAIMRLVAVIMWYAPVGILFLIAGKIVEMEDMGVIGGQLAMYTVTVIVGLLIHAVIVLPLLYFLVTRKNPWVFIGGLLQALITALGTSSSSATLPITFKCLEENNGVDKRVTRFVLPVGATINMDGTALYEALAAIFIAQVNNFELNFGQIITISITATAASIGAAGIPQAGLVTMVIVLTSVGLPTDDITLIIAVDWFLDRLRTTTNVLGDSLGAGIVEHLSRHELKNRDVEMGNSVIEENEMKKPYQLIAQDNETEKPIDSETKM

As for `N[C@@H](CCC(=O)O)C(=O)O`, the pKm in test [1] was determined as 4.69; in test [2], 5.04; in test [3], 4.61.
Take `N[C@@H](C[C@@H](O)C(=O)O)C(=O)O`: the pKm in test [1], in test [2] and in test [3] was 3 throughout.
Consider `N[C@@H](C[C@H](O)C(=O)O)C(=O)O`, for which the pKm in test [1] was found to be 4.21; in test [2], 4.06; in test [3], 4.16.
In test [2], `C[C@H](C[C@H](N)C(=O)O)C(=O)O` gave a pKm of 4.92.
